# Results reported in ChEMBL document CHEMBL1649407, “Part I: Synthesis, cancer chemopreventive activity and molecular docking study of novel quinoxaline derivatives” (Eur J Med Chem, 2011).
# Columns and labels:
# [1] = Cytotoxicity against human Raji cells assessed as cell viability at 1000 molar ratio by trypan blue staining method
# Mus musculus [2] = assay: Inhibition of DMBA-initiated/TPA-promoted carcinogenesis in ICR mouse assessed as mouse bearing papillomas at 85 nmol administered 1 hr before TPA treatment measured after 6 weeks by two-stage carcinogenesis test; assay type: functional; set-up: scale not given: the % may be the effect or the level left
# How it was run: (§1)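 Female SPF ICR mice, 6 weeks old, 15 per group, backs shaved. Initiation: topical DMBA (390 nmol) in 0.1 mL acetone. Promotion began one week later: TPA (1.7 nmol) in 0.1 mL acetone, twice weekly. Test compound (85 nmol) in 0.1 mL acetone applied topically 1 h before each promotion. Papilloma-bearing mice and papillomas per mouse scored weekly for 20 weeks. Tumor type confirmed histologically. Student's t-test.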
# Mus musculus [3] = assay: Inhibition of DMBA-initiated/TPA-promoted carcinogenesis in ICR mouse assessed as mouse bearing papillomas at 85 nmol administered 1 hr before TPA treatment measured after 1 week by two-stage carcinogenesis test; assay type: functional; set-up: scale not given: the % may be the effect or the level left; how it was run: as §1
# Mus musculus [4] = assay: Toxicity in topically treated ICR mouse assessed as inflammation; assay type: organism-based; conditions: in vivo, topical_or_ocular
# How it was run: (§2)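 Treated areas of shaved back skin were inspected during the DMBA/TPA two-stage study, where test compound (85 nmol in acetone) was applied topically before each twice-weekly TPA promotion. Scored for lesional damage and for inflammation (edema, erosion, ulcer).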
# Mus musculus [5] = assay: Inhibition of DMBA-initiated/TPA-promoted carcinogenesis in ICR mouse assessed as mouse bearing papillomas at 85 nmol administered 1 hr before TPA treatment measured after 5 weeks by two-stage carcinogenesis test; assay type: functional; set-up: scale not given: the % may be the effect or the level left; how it was run: as §1
# Mus musculus [6] = assay: Toxicity in topically treated ICR mouse assessed as lesional damage; assay type: organism-based; conditions: in vivo, topical_or_ocular; how it was run: as §2
# Mus musculus [7] = assay: Inhibition of DMBA-initiated/TPA-promoted carcinogenesis in ICR mouse assessed as mouse bearing papillomas at 85 nmol administered 1 hr before TPA treatment measured after 12 weeks by two-stage carcinogenesis test; assay type: functional; set-up: scale not given: the % may be the effect or the level left; how it was run: as §1
# Mus musculus [8] = assay: Inhibition of DMBA-initiated/TPA-promoted carcinogenesis in ICR mouse assessed as mouse bearing papillomas at 85 nmol administered 1 hr before TPA treatment measured after 8 weeks by two-stage carcinogenesis test; assay type: functional; set-up: scale not given: the % may be the effect or the level left; how it was run: as §1
# Mus musculus [9] = assay: Inhibition of DMBA-initiated/TPA-promoted carcinogenesis in ICR mouse assessed as mouse bearing papillomas at 85 nmol administered 1 hr before TPA treatment measured after 10 weeks by two-stage carcinogenesis test; assay type: functional; set-up: scale not given: the % may be the effect or the level left; how it was run: as §1
# Mus musculus [10] = assay: Inhibition of DMBA-initiated/TPA-promoted carcinogenesis in ICR mouse assessed as mouse bearing papillomas at 85 nmol administered 1 hr before TPA treatment measured after 16 weeks by two-stage carcinogenesis test; assay type: functional; set-up: scale not given: the % may be the effect or the level left; how it was run: as §1
# Mus musculus [11] = assay: Inhibition of DMBA-initiated/TPA-promoted carcinogenesis in ICR mouse assessed as mouse bearing papillomas at 85 nmol administered 1 hr before TPA treatment measured after 2 weeks by two-stage carcinogenesis test; assay type: functional; set-up: scale not given: the % may be the effect or the level left; how it was run: as §1
# Mus musculus [12] = assay: Inhibition of DMBA-initiated/TPA-promoted carcinogenesis in ICR mouse assessed as mouse bearing papillomas at 85 nmol administered 1 hr before TPA treatment measured after 20 weeks by two-stage carcinogenesis test; assay type: functional; set-up: scale not given: the % may be the effect or the level left; how it was run: as §1
# Mus musculus [13] = assay: Inhibition of DMBA-initiated/TPA-promoted carcinogenesis in ICR mouse assessed as mouse bearing papillomas at 85 nmol administered 1 hr before TPA treatment measured after 15 weeks by two-stage carcinogenesis test; assay type: functional; set-up: scale not given: the % may be the effect or the level left; how it was run: as §1
# Mus musculus [14] = assay: Inhibition of DMBA-initiated/TPA-promoted carcinogenesis in ICR mouse assessed as mouse bearing papillomas at 85 nmol administered 1 hr before TPA treatment measured after 17 weeks by two-stage carcinogenesis test; assay type: functional; set-up: scale not given: the % may be the effect or the level left; how it was run: as §1
# Mus musculus [15] = species on record: Mus musculus; assay: Toxicity in ICR mouse assessed as change in body weight; assay type: organism-based; conditions: in vivo
# How it was run: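 Mice from the DMBA/TPA two-stage skin study received topical test compound in acetone before each TPA promotion. Body-weight gain was followed during the 20-week experiment. Food and water ad libitum, five mice per cage at 24 ± 2 °C.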
# Mus musculus [16] = assay: Inhibition of DMBA-initiated/TPA-promoted carcinogenesis in ICR mouse assessed as mouse bearing papillomas at 85 nmol administered 1 hr before TPA treatment measured after 19 weeks by two-stage carcinogenesis test; assay type: functional; set-up: scale not given: the % may be the effect or the level left; how it was run: as §1
# Mus musculus [17] = assay: Inhibition of DMBA-initiated/TPA-promoted carcinogenesis in ICR mouse assessed as mouse bearing papillomas at 85 nmol administered 1 hr before TPA treatment measured after 3 weeks by two-stage carcinogenesis test; assay type: functional; set-up: scale not given: the % may be the effect or the level left; how it was run: as §1
# Mus musculus [18] = assay: Inhibition of DMBA-initiated/TPA-promoted carcinogenesis in ICR mouse assessed as mouse bearing papillomas at 85 nmol administered 1 hr before TPA treatment measured after 14 weeks by two-stage carcinogenesis test; assay type: functional; set-up: scale not given: the % may be the effect or the level left; how it was run: as §1
# Mus musculus [19] = assay: Inhibition of DMBA-initiated/TPA-promoted carcinogenesis in ICR mouse assessed as mouse bearing papillomas at 85 nmol administered 1 hr before TPA treatment measured after 13 weeks by two-stage carcinogenesis test; assay type: functional; set-up: scale not given: the % may be the effect or the level left; how it was run: as §1
# Mus musculus [20] = assay: Inhibition of DMBA-initiated/TPA-promoted carcinogenesis in ICR mouse assessed as mouse bearing papillomas at 85 nmol administered 1 hr before TPA treatment measured after 4 weeks by two-stage carcinogenesis test; assay type: functional; set-up: scale not given: the % may be the effect or the level left; how it was run: as §1
# Mus musculus [21] = assay: Inhibition of DMBA-initiated/TPA-promoted carcinogenesis in ICR mouse assessed as mouse bearing papillomas at 85 nmol administered 1 hr before TPA treatment measured after 7 weeks by two-stage carcinogenesis test; assay type: functional; set-up: scale not given: the % may be the effect or the level left; how it was run: as §1
# Mus musculus [22] = assay: Inhibition of DMBA-initiated/TPA-promoted carcinogenesis in ICR mouse assessed as mouse bearing papillomas at 85 nmol administered 1 hr before TPA treatment measured after 18 weeks by two-stage carcinogenesis test; assay type: functional; set-up: scale not given: the % may be the effect or the level left; how it was run: as §1
# Mus musculus [23] = assay: Inhibition of DMBA-initiated/TPA-promoted carcinogenesis in ICR mouse assessed as mouse bearing papillomas at 85 nmol administered 1 hr before TPA treatment measured after 11 weeks by two-stage carcinogenesis test; assay type: functional; set-up: scale not given: the % may be the effect or the level left; how it was run: as §1
# Mus musculus [24] = assay: Inhibition of DMBA-initiated/TPA-promoted carcinogenesis in ICR mouse assessed as mouse bearing papillomas at 85 nmol administered 1 hr before TPA treatment measured after 9 weeks by two-stage carcinogenesis test; assay type: functional; set-up: scale not given: the % may be the effect or the level left; how it was run: as §1
compound,measurement,setting,value
CCOC(=O)Cn1c(=O)c(N/N=C/c2ccccc2OC)nc2ccccc21,viability at 1000 molar ratio,[1]; Raji cells,60%
Nc1nc2ccccc2[nH]c1=O,viability at 1000 molar ratio,[1]; Raji cells,60%
O=c1[nH]c2ccccc2nc1N/N=C/c1ccccc1,viability at 1000 molar ratio,[1]; Raji cells,60%
N#Cc1c(-c2ccc(F)cc2)nc(Sc2nc3ccccc3nc2Cl)[nH]c1=O,viability at 1000 molar ratio,[1]; Raji cells,60%
C=CCN(/N=C/c1ccccc1OC)c1nc2ccccc2n(CC=C)c1=O,viability at 1000 molar ratio,[1]; Raji cells,60%
same,Activity,Mus musculus [2],0%
same,Activity,Mus musculus [3],0%
same,Activity,Mus musculus [4],Non-toxic
same,Activity,Mus musculus [5],0%
same,Activity,Mus musculus [6],Non-toxic
same,Activity,Mus musculus [7],33.3%
same,Activity,Mus musculus [8],13.3%
same,Activity,Mus musculus [9],20%
same,Activity,Mus musculus [10],66.6%
same,Activity,Mus musculus [11],0%
same,Activity,Mus musculus [12],86.6%
same,Activity,Mus musculus [13],60%
same,Activity,Mus musculus [14],73.3%
same,Activity,Mus musculus [15],Non-toxic
same,Activity,Mus musculus [16],86.6%
same,Activity,Mus musculus [17],0%
same,Activity,Mus musculus [18],60%
same,Activity,Mus musculus [19],46.6%
same,Activity,Mus musculus [20],0%
same,Activity,Mus musculus [21],0%
same,Activity,Mus musculus [22],80%
same,Activity,Mus musculus [23],26.6%
same,Activity,Mus musculus [24],13.3%
Clc1nc2ccccc2nc1Sc1nc2ccccc2[nH]1,viability at 1000 molar ratio,[1]; Raji cells,60%
N#Cc1c(-c2ccc(O)cc2)nc(Sc2nc3ccccc3nc2Cl)[nH]c1=O,viability at 1000 molar ratio,[1]; Raji cells,60%
NNc1nc2ccccc2[nH]c1=O,viability at 1000 molar ratio,[1]; Raji cells,60%
COc1ccccc1/C=N/Nc1nc2ccccc2[nH]c1=O,viability at 1000 molar ratio,[1]; Raji cells,60%
Clc1nc2ccccc2nc1SCc1nc2ccccc2[nH]1,viability at 1000 molar ratio,[1]; Raji cells,60%
c1ccc2nc3c(nc2c1)[nH]c1cccc[n+]13,viability at 1000 molar ratio,[1]; Raji cells,60%
N#Cc1c(-c2ccccc2)nc(Sc2nc3ccccc3nc2Cl)[nH]c1=O,viability at 1000 molar ratio,[1]; Raji cells,60%
CCOC(=O)CN(/N=C/c1ccccc1OC)c1nc2ccccc2n(CC(=O)OCC)c1=O,viability at 1000 molar ratio,[1]; Raji cells,60%
Oc1nc2ccccc2nc1O,viability at 1000 molar ratio,[1]; Raji cells,60%
CCOC(=O)Cn1c(=O)c(N/N=C/c2ccccc2)nc2ccccc21,viability at 1000 molar ratio,[1]; Raji cells,60%
c1ccc2nc3c(nc2c1)nc1ccccn13,viability at 1000 molar ratio,[1]; Raji cells,60%
Clc1nc2ccccc2nc1Cl,viability at 1000 molar ratio,[1]; raji,50%
O=c1[nH]c2ccccc2nc1Cl,viability at 1000 molar ratio,[1]; Raji cells,50%
C=CCn1c(=O)c(N/N=C/c2ccccc2)nc2ccccc21,viability at 1000 molar ratio,[1]; Raji cells,60%
C=CCn1c(=O)c(N/N=C/c2ccccc2OC)nc2ccccc21,viability at 1000 molar ratio,[1]; Raji cells,60%
